pIC50: −log10 of the molar value.
Key:
[1] = biological target: T1, Sodium-dependent serotonin transporter (Rattus norvegicus, UniProt P31652); experiment: Inhibition of [3H]5-HT reuptake in whole rat brain (minus cerebellum) homogenate.; assay type: functional, tissue-based
[2] = biological target: T1, Sodium-dependent serotonin transporter; experiment: Binding affinity for rat 5-hydroxytryptamine transporter.
Summary of the method: (§1)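 Drugs and blockers prepared in 55.2 mM sodium phosphate buffer, pH 7.4, with 1 mg/mL BSA. Radioligand prepared in the same buffer with chymostatin, leupeptin, EDTA and EGTA. Triplicate incubations ran 18-24 h at 4 °C (equilibrium) in 1 mL, then were filtered over GF/B filters presoaked in 2% polyethylenimine.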

[3] = biological target: T2, Monoamine transporters; serotonin & dopamine (Rattus norvegicus) (UniProt P31652+P23977); experiment: Ratio of binding affinity of 5-HT to that of DA; assay type: protein assay
[4] = biological target: T3, Sodium-dependent dopamine transporter (Rattus norvegicus, UniProt P23977); experiment: Binding affinity for rat Dopamine transporter.; summary of the method: as §1
[5] = biological target: T2, Monoamine transporters; serotonin & dopamine (Rattus norvegicus); experiment: Ratio of reuptake of 5-HT to that of DA; assay type: functional
[6] = biological target: T3, Sodium-dependent dopamine transporter; experiment: Inhibition of [3H]DA reuptake in rat caudate homogenate.; assay type: functional, tissue-based

T1 sequence (P31652 whole entry): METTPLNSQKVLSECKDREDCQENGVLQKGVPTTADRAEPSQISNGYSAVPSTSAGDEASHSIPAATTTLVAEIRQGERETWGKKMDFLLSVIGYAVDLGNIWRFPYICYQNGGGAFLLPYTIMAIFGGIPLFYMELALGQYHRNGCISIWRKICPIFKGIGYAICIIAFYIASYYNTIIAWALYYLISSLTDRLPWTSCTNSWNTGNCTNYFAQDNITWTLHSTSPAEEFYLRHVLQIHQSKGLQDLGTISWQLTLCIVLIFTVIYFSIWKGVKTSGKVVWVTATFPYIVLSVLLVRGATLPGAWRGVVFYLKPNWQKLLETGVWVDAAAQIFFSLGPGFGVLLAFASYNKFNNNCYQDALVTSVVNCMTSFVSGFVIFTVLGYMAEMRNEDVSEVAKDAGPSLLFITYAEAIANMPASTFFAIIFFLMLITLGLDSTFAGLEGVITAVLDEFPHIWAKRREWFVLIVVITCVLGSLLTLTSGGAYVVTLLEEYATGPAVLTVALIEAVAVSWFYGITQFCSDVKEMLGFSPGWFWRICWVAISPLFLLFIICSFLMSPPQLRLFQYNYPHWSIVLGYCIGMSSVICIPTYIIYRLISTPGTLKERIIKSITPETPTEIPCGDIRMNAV
T2 sequence (P23977 whole entry, looked up): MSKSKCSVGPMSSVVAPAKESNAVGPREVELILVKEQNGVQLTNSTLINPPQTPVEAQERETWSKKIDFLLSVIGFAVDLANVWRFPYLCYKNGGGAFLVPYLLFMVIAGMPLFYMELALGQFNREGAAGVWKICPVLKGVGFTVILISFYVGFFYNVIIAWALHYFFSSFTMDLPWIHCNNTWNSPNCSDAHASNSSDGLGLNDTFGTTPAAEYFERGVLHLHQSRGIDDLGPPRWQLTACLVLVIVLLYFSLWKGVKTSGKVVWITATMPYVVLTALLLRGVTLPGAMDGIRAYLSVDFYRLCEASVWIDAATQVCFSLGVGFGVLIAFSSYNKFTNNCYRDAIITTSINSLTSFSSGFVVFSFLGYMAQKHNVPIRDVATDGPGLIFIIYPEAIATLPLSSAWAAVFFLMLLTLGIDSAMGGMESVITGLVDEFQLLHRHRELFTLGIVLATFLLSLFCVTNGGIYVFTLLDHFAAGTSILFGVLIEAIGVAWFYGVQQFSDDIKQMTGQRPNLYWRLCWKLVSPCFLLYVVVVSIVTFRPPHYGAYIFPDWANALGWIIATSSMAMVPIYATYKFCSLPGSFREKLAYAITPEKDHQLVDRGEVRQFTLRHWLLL
T2 sequence (P31652 whole entry, looked up): as the sequence (P31652 whole entry) above
T3 sequence (P23977 whole entry): as the sequence (P23977 whole entry, looked up) above

Row | Compound | pIC50 [1] | pIC50 [2] | Ratio [3] | pIC50 [4] | Ratio [5] | pIC50 [6]
1 | Fc1ccc(C(OCCN2CCC3CCC(C2)N3CCCc2ccccc2)c2ccc(F)cc2)cc1 (stereo not given) | 5.68 | 6.07 | 6.5 | 6.89 | 44 | 7.33
2 | c1ccc(C(OCCN2CCC3CCC(C2)N3)c2ccccc2)cc1 (stereo not given) | 5.40 | 5.22 | 14 | 6.37 | 15 | 6.59
3 | c1ccc(CCCN2C3CCC2CN(CCOC(c2ccccc2)c2ccccc2)C3)cc1 | 5.86 | 6.13 | 42 | 7.74 | 58 | 7.62
4 | CN1C2CCC1CN(CCOC(c1ccc(F)cc1)c1ccc(F)cc1)C2 | 6.05 | 6.15 | 88 | 8.10 | 93 | 8.02
5 | CN1CC2CC1CN2CCOC(c1ccccc1)c1ccccc1 (stereo not given) | 4.55 | 4.48 | 29 | 5.93 | 33 | 6.08
6 | Fc1ccc(C(OCCN2CC3CCC(C2)N3C/C=C/c2cccnc2)c2ccc(F)cc2)cc1 | 6.01 | 6.40 | 33 | 7.92 | 40 | 7.62
7 | CN1C2CCC1CN(CCOC(c1ccccc1)c1ccccc1)C2 | 4.86 | 5.19 | 58 | 6.95 | 12 | 5.94
8 | CN1C2CCC1CN(CCOC(c1ccc(F)cc1)c1ccc(F)cc1)CC2 (stereo not given) | 5.78 | 5.72 | 21 | 7.05 | 47 | 7.44
9 | Fc1ccc(C(OCCN2CC3CCC(C2)N3C/C=C/c2ccco2)c2ccc(F)cc2)cc1 | 6.52 | 6.84 | 27 | 8.26 | 13 | 7.62
10 | Fc1ccc(C(OCCN2CC3CCC(C2)N3Cc2cc3ccccc3[nH]2)c2ccc(F)cc2)cc1 | 6.19 | 6.98 | 74 | 8.85 | 16 | 7.40
11 | c1ccc(CCCN2CC3CC2CN3CCOC(c2ccccc2)c2ccccc2)cc1 (stereo not given) | 6.04 | 6.14 | 3 | 6.65 | 5 | 6.70
12 | Fc1ccc(C(OCCN2CC3CCC(C2)N3CCCc2ccccc2)c2ccc(F)cc2)cc1 | 6.30 | 7.11 |  | 8.09 |  | 6.66
13 | Fc1ccc(C(OCCN2CC3CCC(C2)N3C/C=C/c2cccs2)c2ccc(F)cc2)cc1 | 6.57 | 7.34 | 12 | 8.40 | 10 | 7.55
14 | CN1C2CCC1CN(CCOC(c1ccccc1)c1ccccc1)CC2 (stereo not given) | 5.21 | 4.77 | 56 | 6.51 | 6.6 | 6.03
15 | Fc1ccc(C(OCCN2CC3CC2CN3CCCc2ccccc2)c2ccc(F)cc2)cc1 (stereo not given) | 6.76 | 6.69 | 1.6 | 6.90 | 1.5 | 6.95
16 | CN1CC2CC1CN2CCOC(c1ccc(F)cc1)c1ccc(F)cc1 (stereo not given) | 5.67 | 5.77 | 14 | 6.92 | 17 | 6.90
17 | c1ccc(CCCN2C3CCC2CN(CCOC(c2ccccc2)c2ccccc2)CC3)cc1 (stereo not given) | 5.64 | 5.88 | 41 | 7.49 | 26 | 7.06

From ChEMBL document CHEMBL1133553, “Synthesis and transporter binding properties of bridged piperazine analogues of 1-[2-[bis(4-fluorophenyl)methoxy]ethyl]-4-(3-phenylpropyl)piperazine (GBR 12909)” (J Med Chem, 2000)
